For orientation: inhibition means the share of the control response that was lost under treatment. The low end stands for a response near the control, the high end for a response far below the control. As usually defined, the GI50 is the concentration that inhibits growth by half. A low value points to greater sensitivity of the cells. The term residual activity denotes the signal under treatment as a percentage of the control signal.

Structures are written as SMILES.

Assay [1] addresses Glycogen synthase kinase-3 beta (Homo sapiens) (UniProt P49841). Description: Inhibition of human GSK3-beta at 10 uM.
In assay [2] the test system is HT-29. Description: Growth inhibition of human HT-29 cells after 2 days by MTT assay. The assay is classed as functional. To be noted: HT-29, 48 h. The method in brief:
(§1)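 HT-29 and DU-145 cells seeded at 5 × 10⁴ cells/mL; serial concentrations added in duplicate; 37 °C, 5% CO₂, two days. MTT dye (Cell Titer96) for up to 4 h at 37 °C, then solubilization/stop mix overnight at room temperature; OD at 570 nm. GI₅₀ = concentration giving 50% growth inhibition; mean ± SEM of three or more experiments; doxorubicin as internal standard.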

Assay [3] has as its target Glycogen synthase kinase-3 beta (Homo sapiens) (UniProt P49841). Description: Inhibition of human GSK3-beta assessed as remaining enzyme activity at 10 uM; values are per cent of control.
Assay [4] relates to DU-145. Briefly: Cytotoxicity against human DU145 cells at 100 uM after 2 days by sulforhodamine B assay. To be noted: DU-145, 48 h. In kind it is functional. The method in brief: (§2)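 Five human cancer lines (HT-29, DU-145, A-549, SK-MEL-2, SK-OV-3) seeded at 3–7 × 10³ cells/well; compounds at 100 µM added in duplicate; 37 °C, 5% CO₂, two days. Fixed with formalin, SRB stained, washed with 1% acetic acid, dye solubilized in 10 mM unbuffered Tris base; OD at 520 nm. Read-out is % inhibition.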
For orientation: The SRB assay estimates cell density from bound dye.

For assay [5], the system named is DU-145. Briefly: Growth inhibition of human DU145 cells after 2 days by MTT assay. The assay is classed as functional. Particulars: DU-145, 48 h. The method in brief:
as §1

Assay [6] addresses T1, Aurora kinase A (Homo sapiens) (UniProt O14965).
T1 sequence (whole entry): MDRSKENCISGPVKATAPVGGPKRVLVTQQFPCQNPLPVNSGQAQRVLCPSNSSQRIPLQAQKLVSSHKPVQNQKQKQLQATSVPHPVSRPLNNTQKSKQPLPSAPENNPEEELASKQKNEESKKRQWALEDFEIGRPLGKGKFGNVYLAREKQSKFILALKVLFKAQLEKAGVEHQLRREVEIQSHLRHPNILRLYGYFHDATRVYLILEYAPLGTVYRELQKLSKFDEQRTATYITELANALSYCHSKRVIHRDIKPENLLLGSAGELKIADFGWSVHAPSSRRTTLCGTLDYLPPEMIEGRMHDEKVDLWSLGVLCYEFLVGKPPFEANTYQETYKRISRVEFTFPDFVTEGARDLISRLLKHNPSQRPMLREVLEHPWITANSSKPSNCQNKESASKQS
Description: Inhibition of human Aurora A assessed as remaining enzyme activity at 10 uM; values are per cent of control.

For assay [7], the system named is HT-29. Description: Cytotoxicity against human HT-29 cells at 100 uM after 2 days by sulforhodamine B assay. The assay is classed as functional. To be noted: HT-29, 48 h. The gist of the method: as §2
Assay [8] addresses Epidermal growth factor receptor (Homo sapiens) (UniProt P00533). Description: Inhibition of human EGFR assessed as remaining enzyme activity at 10 uM; values are per cent of control.
Assay [9] concerns the target Platelet-derived growth factor receptor alpha (Homo sapiens) (UniProt P16234). Briefly: Inhibition of human PDGFRalpha assessed as remaining enzyme activity at 10 uM; values are per cent of control.
In assay [10] the target is T1, Aurora kinase A (Homo sapiens). Briefly: Inhibition of human Aurora A at 10 uM.

Sequence of Platelet-derived growth factor receptor alpha (Homo sapiens) (P16234 whole entry): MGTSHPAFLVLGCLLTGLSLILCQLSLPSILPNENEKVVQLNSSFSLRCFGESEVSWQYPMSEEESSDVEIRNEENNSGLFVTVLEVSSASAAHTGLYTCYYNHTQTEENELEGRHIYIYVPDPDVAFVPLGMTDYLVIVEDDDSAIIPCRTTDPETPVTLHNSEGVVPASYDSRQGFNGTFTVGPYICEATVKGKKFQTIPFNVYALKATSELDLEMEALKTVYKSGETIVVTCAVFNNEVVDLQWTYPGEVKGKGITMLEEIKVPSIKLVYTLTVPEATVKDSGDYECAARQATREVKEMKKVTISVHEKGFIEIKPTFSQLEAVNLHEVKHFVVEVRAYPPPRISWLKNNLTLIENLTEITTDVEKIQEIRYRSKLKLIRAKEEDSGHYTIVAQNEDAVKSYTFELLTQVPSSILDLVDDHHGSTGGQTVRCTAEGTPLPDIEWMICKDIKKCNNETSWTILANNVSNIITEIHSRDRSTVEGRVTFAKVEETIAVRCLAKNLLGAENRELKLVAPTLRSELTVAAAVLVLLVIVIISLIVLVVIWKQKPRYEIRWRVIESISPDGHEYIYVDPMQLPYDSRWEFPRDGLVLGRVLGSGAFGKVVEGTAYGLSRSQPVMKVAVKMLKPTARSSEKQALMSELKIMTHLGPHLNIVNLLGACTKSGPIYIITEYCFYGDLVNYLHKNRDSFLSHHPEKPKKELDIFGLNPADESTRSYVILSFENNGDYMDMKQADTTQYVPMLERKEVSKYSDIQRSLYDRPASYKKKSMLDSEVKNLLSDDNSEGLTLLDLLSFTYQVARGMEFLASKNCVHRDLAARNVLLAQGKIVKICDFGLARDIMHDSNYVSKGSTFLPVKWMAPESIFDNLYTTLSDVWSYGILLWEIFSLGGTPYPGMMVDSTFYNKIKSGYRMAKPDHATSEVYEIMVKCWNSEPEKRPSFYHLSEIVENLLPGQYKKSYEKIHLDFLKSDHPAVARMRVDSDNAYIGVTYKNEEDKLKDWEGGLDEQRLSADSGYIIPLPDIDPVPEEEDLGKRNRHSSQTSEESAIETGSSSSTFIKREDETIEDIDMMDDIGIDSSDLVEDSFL
Sequence of Epidermal growth factor receptor (Homo sapiens) (P00533 whole entry): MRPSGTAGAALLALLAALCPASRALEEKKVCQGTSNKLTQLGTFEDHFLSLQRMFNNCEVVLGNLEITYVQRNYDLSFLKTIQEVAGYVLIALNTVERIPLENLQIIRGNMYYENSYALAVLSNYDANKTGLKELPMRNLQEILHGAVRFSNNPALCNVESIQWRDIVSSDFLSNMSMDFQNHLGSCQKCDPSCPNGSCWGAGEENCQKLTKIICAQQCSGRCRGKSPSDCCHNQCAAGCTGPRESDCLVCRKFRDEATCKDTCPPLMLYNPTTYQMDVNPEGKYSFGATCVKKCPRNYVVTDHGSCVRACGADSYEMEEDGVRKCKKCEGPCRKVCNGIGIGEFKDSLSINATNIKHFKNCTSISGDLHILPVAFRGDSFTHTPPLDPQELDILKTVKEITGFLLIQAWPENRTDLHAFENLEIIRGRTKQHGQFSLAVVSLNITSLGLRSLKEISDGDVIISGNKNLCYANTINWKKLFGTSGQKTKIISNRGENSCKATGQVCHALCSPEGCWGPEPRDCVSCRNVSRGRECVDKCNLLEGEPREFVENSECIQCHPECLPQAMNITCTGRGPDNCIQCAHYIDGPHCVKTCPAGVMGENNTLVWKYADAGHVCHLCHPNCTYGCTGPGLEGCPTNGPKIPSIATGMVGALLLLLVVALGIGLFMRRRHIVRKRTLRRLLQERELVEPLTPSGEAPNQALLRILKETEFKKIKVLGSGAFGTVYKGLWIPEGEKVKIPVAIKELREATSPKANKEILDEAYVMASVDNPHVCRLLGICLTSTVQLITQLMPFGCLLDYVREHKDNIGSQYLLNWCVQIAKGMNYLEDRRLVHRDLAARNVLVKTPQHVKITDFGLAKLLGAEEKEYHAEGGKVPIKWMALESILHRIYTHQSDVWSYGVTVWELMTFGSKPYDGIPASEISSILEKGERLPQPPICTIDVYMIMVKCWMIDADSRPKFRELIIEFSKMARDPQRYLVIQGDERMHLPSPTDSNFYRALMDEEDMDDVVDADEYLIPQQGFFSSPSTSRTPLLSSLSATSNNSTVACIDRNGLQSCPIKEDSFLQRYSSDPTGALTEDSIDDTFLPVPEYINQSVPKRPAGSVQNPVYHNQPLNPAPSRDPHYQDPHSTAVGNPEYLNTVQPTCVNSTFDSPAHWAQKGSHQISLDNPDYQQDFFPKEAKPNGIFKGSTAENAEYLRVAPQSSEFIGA
Sequence of Glycogen synthase kinase-3 beta (Homo sapiens) (P49841 whole entry, looked up): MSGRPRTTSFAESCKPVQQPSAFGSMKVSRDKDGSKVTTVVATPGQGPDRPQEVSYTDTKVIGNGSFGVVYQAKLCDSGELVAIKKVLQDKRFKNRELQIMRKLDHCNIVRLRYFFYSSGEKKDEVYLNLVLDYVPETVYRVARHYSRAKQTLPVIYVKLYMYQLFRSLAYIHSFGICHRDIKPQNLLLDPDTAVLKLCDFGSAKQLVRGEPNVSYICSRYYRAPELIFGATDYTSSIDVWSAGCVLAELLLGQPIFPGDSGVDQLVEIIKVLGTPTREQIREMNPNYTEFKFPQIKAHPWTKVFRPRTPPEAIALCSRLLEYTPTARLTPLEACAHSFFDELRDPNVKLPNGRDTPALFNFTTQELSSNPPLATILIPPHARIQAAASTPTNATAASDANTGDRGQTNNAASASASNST

For the molecule `CCCCCc1nc2c(-c3ccc(Cl)cc3)n[nH]c2c(=O)n1NC(=O)c1cccc(C)c1`, the inhibition came to 94% in [1] and 93% in assay [10]. For the same molecule, the results for the 50% growth inhibitory concentration (GI50) in assay [2] and in assay [5] were 5.37 µM and 12.9 µM, respectively. In addition, the residual activity in [3] came to 6%; in [6], 7%; in assay [8], 82%; in assay [9], 92%. Further, the inhibition at 100 µM in [4] stood at 88.8%; in assay [7] it was 90.5%.
As to `O=C(Cc1ccccc1)Nn1c(CC2CCCCC2)nc2c(-c3ccc(Cl)cc3)n[nH]c2c1=O`, the inhibition in [1] is 89%; in assay [10], 74%. In addition, the GI50 stood at 6.39 µM in assay [2] and 15.1 µM in assay [5]. Also, the residual activity in assay [3] was 11%; in assay [6], 26%; in [8] it was 113%; in assay [9], 77%. Moreover, the inhibition at 100 µM was determined as 79.8% in assay [4] and 85.5% in assay [7].
Consider `CCCCCc1nc2c(-c3ccc(Cl)cc3)n[nH]c2c(=O)n1NC(=O)c1ccccc1`, for which the inhibition in [1] worked out at 92%; in [10] it was 91%. In addition, the values for the GI50 in assay [2] and in assay [5] were 2.26 µM and 22.1 µM, respectively. The residual activity is 8% in assay [3], 9% in [6], 76% in assay [8] and 99% in [9]. Further, the inhibition at 100 µM in assay [4] was 88.7%; in assay [7] it was 90.1%.
`CCCCc1nc2c(-c3ccc(Cl)cc3)n[nH]c2c(=O)n1NC(=O)c1ccccc1`: the figures for the inhibition in assay [1] and in assay [10] were 89% and 84%, respectively. Besides, the GI50 was 0.71 µM in [2] and 29.1 µM in assay [5]. The residual activity was 11% in [3], 16% in assay [6], 86% in assay [8] and 105% in assay [9]. The inhibition at 100 µM stood at 93% in assay [4] and 89.5% in assay [7].
For the molecule `Cc1cccc(C(=O)Nn2c(CC3CCCCC3)nc3c(-c4ccc(Cl)cc4)n[nH]c3c2=O)c1`, the values for the inhibition in assay [1] and in assay [10] were 89% and 82%, respectively. Moreover, the GI50 in [2] worked out at 0.44 µM; in [5] it was 1.07 µM. Moreover, the residual activity came to 11% in assay [3], 18% in assay [6], 85% in [8] and 95% in assay [9]. Moreover, the inhibition at 100 µM in assay [4] was 85.9%; in assay [7], 88.7%.

The record behind these values is ChEMBL document CHEMBL1154962, “Novel 6-N-arylcarboxamidopyrazolo[4,3-d]pyrimidin-7-one derivatives as potential anti-cancer agents” (2010).
